Results as given in ChEMBL document CHEMBL1773044, “Potent, selective, and orally bioavailable inhibitors of mammalian target of rapamycin (mTOR) kinase based on a quaternary substituted dihydrofuropyrimidine” (J Med Chem, 2011).
pIC50, pKi: −log10 of the molar value. Blank lines part the entries; values can stand above or below the molecule they belong to.

Assays:
PC-3 = assay: Antiproliferative activity against human PC3 cells after 3 days by CellTiter-Glo luminescent cell viability assay; details: PC-3, 72 h
MCF7 = assay: Antiproliferative activity against human MCF7 cells expressing neo/Her2 after 3 days by CellTiter-Glo luminescent cell viability assay; details: MCF7, 72 h
Mus musculus [1] = assay: (§1) AUC in mouse at 5 mg/kg, po; format: ADME, organism-based, Plasma; design: dose 5 mg/kg, route oral; details: in vivo
Outline: (§2)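 Mouse PK: iv dose 1 mg/kg given as a solution in 80% PEG/10% EtOH; po dose 5 mg/kg given as a suspension in MCT (0.5% methylcellulose/0.2% Tween 80).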

[2] = Half life in mouse at 1 mg/kg, iv; format: ADME, organism-based; design: dose 1 mg/kg, route intravenous; details: in vivo; outline: as §2
Mus musculus [3] = assay: (§3) Oral bioavailability in mouse at 5 mg/kg; format: ADME, organism-based; details: in vivo; outline: as §2
[4] = Plasma protein binding in mouse; format: ADME, cell-free; details: read-out: PPB (converted)
[5] = Plasma protein binding in rat; format: ADME, cell-free; details: read-out: PPB (converted)
[6] = Volume of distribution at steady state in mouse at 1 mg/kg, iv; format: ADME, organism-based; design: dose 1 mg/kg, route intravenous; details: in vivo, read-out: Vdss; outline: as §2
[7] = Plasma protein binding in human; format: ADME, cell-free; details: read-out: PPB (converted)
[8] = as §1; format: ADME, organism-based, Plasma; design: dose 5 mg/kg, route oral; details: plasma; outline: as §2
Mus musculus [9] = assay: In vivo inhibition of mTORC1 in NCR nude mouse xenografted with human NCI-PC3 cells assessed as reduction in phosphorylated S6RP level at 25 to 100 mg/kg, po administered as single dose relative to control; values are per cent of control; details: dose mg/kg 25-100
[10] = as §3; format: ADME, organism-based; details: in vivo; outline: as §2
[11] = Clearance in mouse at 1 mg/kg, iv; format: ADME, organism-based; design: dose 1 mg/kg, route intravenous; details: in vivo; outline: as §2
Mus musculus [12] = assay: In vivo inhibition of mTORC2 in NCR nude mouse xenografted with human NCI-PC3 cells assessed as reduction in phosphorylated Akt level at 25 to 100 mg/kg, po administered as single dose relative to control; values are per cent of control; details: dose mg/kg 25-100
[13] = Selectivity ratio of Ki for human recombinant mTOR (1360-2549) over Ki for PI3Kalpha
[14] = molecular target: Serine/threonine-protein kinase mTOR (Homo sapiens, UniProt P42345); assay: Inhibition of human recombinant mTOR expressed in insect cells using 4E-BP1 substrate after 30 mins by fluorescence resonance energy transfer assay

SMILES: C[C@H]1COCCN1c1nc(-c2ccc(NC(=O)NC[C@@H](O)CO)cc2)nc2c1COC2(C)C
- pIC50 (PC-3): 6.48
- pIC50 (MCF7): 5.72

SMILES: CCNC(=O)Nc1ccc(-c2nc(N3CCOC[C@@H]3C)c3c(n2)[C@@](C)(CCO)OC3)cc1
- AUC (Mus musculus [1]): 0.43 µM·h
- pIC50 (PC-3): 6.93
- half-life [2]: 20.4 min
- F (Mus musculus [3]): 65%
- fraction unbound [4]: 0.06
- fraction unbound [5]: 0.21
- Vd [6]: 2.4 L/kg
- pIC50 (MCF7): 6.29
- fraction unbound [7]: 0.14

SMILES: CCNC(=O)Nc1ccc(-c2nc(N3CCOCC3)c3c(n2)C(C)(C)OC3=O)cc1
- AUC (Mus musculus [1]): 1.5 µM·h
- pIC50 (PC-3): 6.92
- half-life [2]: 12.6 min
- bioavailability (Mus musculus [3]): 23%
- fraction unbound [4]: 0.02
- fraction unbound [5]: 0.05
- Vd [6]: 0.57 L/kg
- pIC50 (MCF7): 6.51
- fraction unbound [7]: 0.02

SMILES: CCNC(=O)Nc1ccc(-c2nc(N3CCOC[C@@H]3C)c3c(n2)C(C)(C)OC3)cc1
- AUC [8]: 6.1 µM·h
- pIC50 (PC-3): 7.11
- level, % of control (Mus musculus [9]): 15%
- half-life [2]: 24 min
- bioavailability [10]: 140%
- fraction unbound [4]: 0.05
- fraction unbound [5]: 0.08
- Vd [6]: 1.4 L/kg
- pIC50 (MCF7): 7.28
- clearance [11]: 46 mL/min/kg
- level, % of control (Mus musculus [12]): 15%
- fraction unbound [7]: 0.14

SMILES: CCNC(=O)Nc1ccc(-c2nc(N3CCOC[C@@H]3C)c3c(n2)[C@@](C)(CO)OC3)cc1
- pIC50 (PC-3): 6.35
- pIC50 (MCF7): 6.28

SMILES: CCNC(=O)Nc1ccc(-c2nc(N3CCOCC3)c3sc(C(C)(C)O)cc3n2)cc1
- Ratio Ki [13]: 20
- pKi [14]: 8.52

SMILES: C[C@H]1COCCN1c1nc(-c2ccc(Nc3cccc(=O)[nH]3)cc2)nc2c1COC2(C)C
- AUC [8]: 0.31 µM·h
- pIC50 (PC-3): 6.92
- half-life [2]: 132 min
- bioavailability [10]: 7%
- fraction unbound [4]: 0.03
- fraction unbound [5]: 0.04
- Vd [6]: 1.9 L/kg
- pIC50 (MCF7): 6.92
- clearance [11]: 44 mL/min/kg
- fraction unbound [7]: 0.02

SMILES: CCNC(=O)Nc1ccc(-c2nc(N3CCOCC3)c3c(n2)[C@](C)(CO)OC3)cc1
- pIC50 (PC-3): 6.66
- pIC50 (MCF7): 6.55

SMILES: CCNC(=O)Nc1ccc(-c2nc(N3CCOC[C@@H]3C)c3c(n2)[C@](C)(CC2CC2)OC3)cc1
- pIC50 (PC-3): 7.00
- pIC50 (MCF7): 6.47

SMILES: CCNC(=O)Nc1ccc(-c2nc(N3CCOCC3)c3c(n2)[C@@](C)(CC(C)(C)O)OC3)cc1
- pIC50 (PC-3): 6.85
- pIC50 (MCF7): 6.77

SMILES: C[C@H]1COCCN1c1nc(-c2ccc(NC(=O)NC3COC3)cc2)nc2c1COC2(C)C
- pIC50 (PC-3): 6.80
- pIC50 (MCF7): 6.32

SMILES: CCNC(=O)Nc1ccc(-c2nc(N3CCOC[C@@H]3C)c3c(n2)[C@](C)(CO)OC3)cc1
- pIC50 (PC-3): 7.02
- pIC50 (MCF7): 6.72

SMILES: CCNC(=O)Nc1ccc(-c2nc(N3CCOC[C@@H]3C)c3c(n2)[C@@](C)(CC(C)(C)O)OC3)cc1
- AUC (Mus musculus [1]): 0.65 µM·h
- pIC50 (PC-3): 6.89
- half-life [2]: 78 min
- F (Mus musculus [3]): 73%
- fraction unbound [4]: 0.15
- fraction unbound [5]: 0.12
- Vd [6]: 2.7 L/kg
- pIC50 (MCF7): 7.54
- fraction unbound [7]: 0.34

SMILES: CCNC(=O)Nc1ccc(-c2nc(N3CCOC[C@@H]3C)c3c(n2)[C@@](C)(CCOC)OC3)cc1
- pIC50 (PC-3): 6.55
- pIC50 (MCF7): 5.92

SMILES: CCNC(=O)Nc1ccc(-c2nc(N3CCOC[C@@H]3C)c3c(n2)[C@](C)(CCC#N)OC3)cc1
- pIC50 (PC-3): 7.13
- pIC50 (MCF7): 6.71

SMILES: CCNC(=O)Nc1ccc(-c2nc(N3CCOC[C@@H]3C)c3c(n2)[C@](C)(CCN(C)C)OC3)cc1
- AUC [8]: 0.14 µM·h
- pIC50 (PC-3): 6.66
- half-life [2]: 34.2 min
- bioavailability [10]: 6%
- fraction unbound [4]: 0.22
- fraction unbound [5]: 0.33
- Vd [6]: 2.6 L/kg
- pIC50 (MCF7): 5.96
- clearance [11]: 76 mL/min/kg
- fraction unbound [7]: 0.41

SMILES: CCNC(=O)Nc1ccc(-c2nc(N3CCOCC3)c3c(n2)[C@@](C)(CCO)OC3)cc1
- pIC50 (PC-3): 6.68
- pIC50 (MCF7): 6.31

SMILES: CCNC(=O)Nc1ccc(-c2nc(N3CCOCC3)c3c(n2)[C@@](C)(CO)OC3)cc1
- pIC50 (PC-3): 6.02
- pIC50 (MCF7): 5.77

SMILES: C[C@H]1COCCN1c1nc(-c2ccc(NC(=O)NCCC#N)cc2)nc2c1COC2(C)C
- pIC50 (PC-3): 6.92
- pIC50 (MCF7): 6.59

Further molecules by rising pIC50 (PC-3), results first:

- pIC50 (PC-3): 7.18
- pIC50 (MCF7): 6.80
SMILES: CCNC(=O)Nc1ccc(-c2nc(N3C[C@H]4CC[C@@H](C3)O4)c3c(n2)[C@@](C)(CCO)OC3)cc1

- pIC50 (PC-3): 7.21
- pIC50 (MCF7): 6.89
SMILES: CCNC(=O)Nc1ccc(-c2nc(N3CCOC[C@@H]3C)c3c(n2)[C@](C)(CCOC)OC3)cc1

- pIC50 (PC-3): 7.22
- pIC50 (MCF7): 6.66
SMILES: CCNC(=O)Nc1ccc(-c2nc(N3CCOC[C@@H]3C)c3c(n2)C(C)(C)OC3=O)cc1

- pIC50 (PC-3): 7.28
- pIC50 (MCF7): 6.80
SMILES: C[C@H]1COCCN1c1nc(-c2ccc(NC(=O)Nc3cnn(C)c3)cc2)nc2c1COC2(C)C

- AUC [8]: 0.81 µM·h
- pIC50 (PC-3): 7.34
- half-life [2]: 25.2 min
- bioavailability [10]: 22%
- fraction unbound [4]: 0.19
- fraction unbound [5]: 0.3
- Vd [6]: 1.5 L/kg
- pIC50 (MCF7): 7.18
- clearance [11]: 53 mL/min/kg
- fraction unbound [7]: 0.28
SMILES: C[C@H]1COCCN1c1nc(-c2ccc(NC(=O)NCCO)cc2)nc2c1COC2(C)C

- pIC50 (PC-3): 7.39
- pIC50 (MCF7): 7.00
SMILES: CCNC(=O)Nc1ccc(-c2nc(N3CCOC[C@@H]3C)c3c(n2)[C@@](C)(CCC#N)OC3)cc1

- pIC50 (PC-3): 7.51
- pIC50 (MCF7): 7.02
SMILES: CCNC(=O)Nc1ccc(-c2nc(N3CCOC[C@@H]3C)c3c(n2)[C@@](C)(CC2CC2)OC3)cc1

- AUC (Mus musculus [1]): 0.66 µM·h
- pIC50 (PC-3): 7.55
- half-life [2]: 16.2 min
- F (Mus musculus [3]): 55%
- fraction unbound [4]: 0.14
- fraction unbound [5]: 0.21
- Vd [6]: 1 L/kg
- pIC50 (MCF7): 7.57
- fraction unbound [7]: 0.23
SMILES: CCNC(=O)Nc1ccc(-c2nc(N3CCOCC3)c3c(n2)[C@](C)(CC(C)(C)O)OC3)cc1

- AUC (Mus musculus [1]): 0.63 µM·h
- pIC50 (PC-3): 7.74
- half-life [2]: 66 min
- F (Mus musculus [3]): 53%
- fraction unbound [4]: 0.09
- fraction unbound [5]: 0.22
- Vd [6]: 1.3 L/kg
- pIC50 (MCF7): 7.12
- fraction unbound [7]: 0.18
SMILES: CCNC(=O)Nc1ccc(-c2nc(N3CCOC[C@@H]3C)c3c(n2)[C@](C)(CC(C)(C)O)OC3)cc1

- AUC (Mus musculus [1]): 0.78 µM·h
- pIC50 (PC-3): 7.77
- half-life [2]: 46.2 min
- F (Mus musculus [3]): 50%
- fraction unbound [4]: 0.11
- fraction unbound [5]: 0.26
- Vd [6]: 2 L/kg
- pIC50 (MCF7): 7.66
- fraction unbound [7]: 0.27
SMILES: CCNC(=O)Nc1ccc(-c2nc(N3C[C@H]4CC[C@@H](C3)O4)c3c(n2)[C@](C)(CCO)OC3)cc1

- AUC (Mus musculus [1]): 0.96 µM·h
- pIC50 (PC-3): 7.80
- half-life [2]: 42.6 min
- F (Mus musculus [3]): 56%
- fraction unbound [4]: 0.17
- fraction unbound [5]: 0.24
- Vd [6]: 1.5 L/kg
- pIC50 (MCF7): 7.32
- fraction unbound [7]: 0.22
SMILES: CCNC(=O)Nc1ccc(-c2nc(N3CCOCC3)c3c(n2)[C@](C)(CCO)OC3)cc1

- AUC (Mus musculus [1]): 0.59 µM·h
- pIC50 (PC-3): 7.82
- half-life [2]: 19.8 min
- F (Mus musculus [3]): 110%
- fraction unbound [4]: 0.06
- Vd [6]: 1.5 L/kg
- pIC50 (MCF7): 7.82
- fraction unbound [7]: 0.13
SMILES: CCNC(=O)Nc1ccc(-c2nc(N3CCOC[C@@H]3C)c3c(n2)[C@](C)(CCO)OC3)cc1
- level, % of control (Mus musculus [9]): 15%
- level, % of control (Mus musculus [12]): 15%
